PubChem BioAssay AID1136 (Sanford-Burnham Center for Chemical Genomics, 2008)
Screen size: about 200,000 compounds; fewer than 10 were called active.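 Rule for the calls: active = activation factor at least 2 at 20 µM; inactive = the rest.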 These entries were drawn from the full list.

Each molecule was assayed against Alkaline phosphatase, tissue-nonspecific isozyme (Homo sapiens) (UniProt P05186) (assay: activation of human TNAP, high DEA acceptor – biochemical, luminescence, uHTS, primary screen (AID 1136)). Conditions: purified TNAP, CDP-star luminescence, 1 M DEA, 30 min; at 20 µM; stronger effect = higher value; 0 = EDTA background, 1 = DMSO-only activity.
Summary of the method: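 Measured by: Luminescent substrate turnover signal | Test system: Human TNAP | Input: TNAP 1/800 final | Dosing: 20 µM single point | Schedule: 30 min, room temperature | Controls: EDTA wells as negative control, DMSO wells as positive control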

Chain of Alkaline phosphatase, tissue-nonspecific isozyme (Homo sapiens) (P05186 whole entry, looked up): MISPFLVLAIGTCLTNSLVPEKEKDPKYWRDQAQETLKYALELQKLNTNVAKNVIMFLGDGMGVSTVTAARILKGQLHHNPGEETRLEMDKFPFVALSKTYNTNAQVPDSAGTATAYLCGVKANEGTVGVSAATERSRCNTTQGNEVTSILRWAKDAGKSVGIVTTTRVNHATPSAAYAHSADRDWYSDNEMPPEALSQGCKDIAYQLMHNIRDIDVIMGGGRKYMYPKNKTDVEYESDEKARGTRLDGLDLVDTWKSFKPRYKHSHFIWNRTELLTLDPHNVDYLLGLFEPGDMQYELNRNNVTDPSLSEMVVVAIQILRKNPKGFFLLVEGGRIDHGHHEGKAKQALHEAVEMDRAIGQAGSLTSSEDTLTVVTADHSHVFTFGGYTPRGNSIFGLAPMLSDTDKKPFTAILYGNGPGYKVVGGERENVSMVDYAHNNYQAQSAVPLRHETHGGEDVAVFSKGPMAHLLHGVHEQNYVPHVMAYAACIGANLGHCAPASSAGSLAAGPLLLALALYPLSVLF

Activation factor, inactive:
Nc1nc(NC(=O)/C=C/c2ccccc2)nn1-c1ccccc1 1
Cc1ccc(C(=O)NC(=S)Nc2ccc(N3CCOCC3)cc2)cc1 1
CNC(=S)Nc1ccc([N+](=O)[O-])cc1 1
CC(=O)c1ccc(NC(=O)c2ccc3c(Cl)c4c(nc3c2)CCCC4)cc1 1
CCOc1ccc(C(=O)Nc2nccs2)cc1[N+](=O)[O-] 1
Cc1ccc(S(=O)(=O)N(CC(=O)NN=C2CCN(C)CC2)c2ccc(F)cc2)cc1 1
CCOC(=O)C1=NOC(Cn2cc(C(C)=O)c(=O)[nH]c2=O)C1 (stereo not given) 1
Cc1nn(C)cc1C(=O)Nc1ccccc1Br 1
O=C1C2C3C=CC(C3)C2C(=O)N1c1ccc(-c2nc3ccccc3c(=O)o2)cc1 (stereo not given) 1
CN1CCN(CC(=O)Nc2cccc([N+](=O)[O-])c2)CC1 1
O=C(CSCC(=O)Nc1cccc([N+](=O)[O-])c1)Nc1ccccc1 1
CCc1ccccc1NC(=S)N(CCN1CCCCCC1)Cc1ccco1 1
COCCCNC(=O)Cn1c(=O)n(Cc2ccccc2Cl)c(=O)c2cc(OC)c(OC)cc21 1
Cc1nc([N+](=O)[O-])nn1C12CC3CC(CC(Br)(C3)C1)C2 1
COc1ccc(C(=O)NCC(=O)N/N=C/c2ccc([N+](=O)[O-])s2)cc1OC 0.9
CC1(C)C2CCC1(C)C(OC(=O)c1ccc(O)cc1)C2 (stereo not given) 1.1
Cc1cccc(NC(=O)/C=C/c2ccc3c(c2)OCO3)n1 1
CCOC(=O)COc1cc(O)c2c(=O)cc(-c3ccccc3)oc2c1 1
Cc1cccc(N2CCN(c3ccc(C(N)=O)cc3[N+](=O)[O-])CC2)c1C 1
CCN(c1ccc(NC(=O)COC(=O)CCc2nc3ccccc3n2-c2ccccc2)cc1)C(C)C 1
COc1ccc(C(=O)NC(=S)Nc2ccc(Cl)cn2)cc1OC 1.1
Cn1cccc1/C=C1\SC(=O)N(CC(=O)Nc2ccc(F)cc2)C1=O 1.1
O=C(/C=C/c1ccc([N+](=O)[O-])cc1)NCCSCc1ccco1 1
Cc1cc([N+](=O)[O-])nn1CC(=O)Nc1ccc(Cc2ccncc2)cc1 1
CN(C)S(=O)(=O)c1ccc2oc(SCC(=O)Nc3ccccc3F)nc2c1 1
CCN(CC)c1ccc(C(=O)N/N=C(\C)c2cccc(OC)c2)cc1 1
CCCc1c(C)nc2c(Br)cccc2c1Cl 1
O=C(CS(=O)(=O)c1ccccc1)Nc1ccc(S(=O)(=O)Nc2ccccn2)cc1 1
COc1ccccc1C(=O)Nn1c(-c2cccs2)nc2ccccc2c1=O 1
NC(=O)COc1ccc(C23CC4CC(CC(C4)C2)C3)cc1 1.1
COC(=O)c1ccc(C(NC(=O)OCc2ccccc2)/C(C)=C/[C@@H](C)C(=O)NCc2ccc(OC)c(OC)c2)cc1 (stereo not given in full) 1.1
Cc1cc(C)cc(OCC(=O)Nc2ccc(S(=O)(=O)Nc3ccccn3)cc2)c1 1
COc1ccc(C(=O)C[n+]2ccc(C)cc2)cc1 1.1
COC(=O)c1ccc(-n2cnc3ccccc32)nc1 1
O=C(Nc1ccc(C(=O)O)cc1)/C(=C/c1ccc([N+](=O)[O-])cc1)NC(=O)c1ccccc1 1
Cc1ccc(NC(=O)c2csc3c2CCCC3)cc1 1
CCCCC(CC)CNC(=O)C(=O)C1C(=O)Nc2ccccc21 (stereo not given) 1
COc1ccc(-c2nn(-c3ccccc3)cc2CN2CCCO2)c(F)c1 1.1
CCN(CC)CCNC(=O)c1ccc(NS(=O)(=O)c2ccc3c(c2)OCCO3)cc1 1
O=C(O/N=C(/c1ccccc1)c1ccncc1)c1ccccc1[N+](=O)[O-] 1.1
CCOc1ccc(C(C)=O)cc1CSc1nnc(-c2ccncc2)n1CCOC 1
Cc1ccc(CN2CCC(N3CCC(C(=O)NCC4CCCO4)CC3)CC2)o1 (stereo not given) 1
COc1ccc(/C(C)=N/NC(=O)CCC(=O)Nc2ccc(Cl)cc2Cl)c(OC)c1 0.9
O=C1OC(/C=C/c2ccccc2)=NC/1=C/c1ccco1 1
Cc1ccnc(NC(=O)c2ccco2)n1 1
O=C(CCl)NNc1cccc(Cl)n1 1
COc1ccc(Cl)cc1C(=O)NNC(=S)NC(=O)/C=C/c1ccco1 1.1
CN1CCN(/N=C/c2ccc(C#N)cc2)CC1 1
Cc1cc(SCC(=O)NCCN2C(=O)CSC2=O)nc2ccccc12 1
COc1ccc(NS(=O)(=O)c2cc(NC(=O)/C=C/c3cc(OC)c(OC)c(OC)c3)ccc2N2CCCCC2)cc1 1
CC(CC(=O)N1CCN(c2ccccc2)CC1)c1ccccc1 (stereo not given) 1
Cc1cccc(Nc2nc3c(S(=O)(=O)c4ccccc4)nnn3c3ccccc23)c1C 1.1
O=c1cc(CO)oc(C(Nc2cccc([N+](=O)[O-])c2)c2ccccn2)c1O (stereo not given) 1
CCOC(=O)c1sc(=NC(=O)/C=C/c2cccs2)n(C)c1C 1
CC1CCCN(S(=O)(=O)c2ccc(N(C(=O)c3cnccn3)C(C(=O)NC3CCCCC3)c3cccs3)cc2)C1 (stereo not given) 0.9
O=C(CC12CC3CC(CC(C3)C1)C2)NCc1ccco1 1
COc1ccc(NC(=O)c2sc(N)nc2-c2ccccc2)cc1 1
Cc1nc2c(C(=O)NCc3cccs3)cnn2c(C)c1Cc1ccc(F)cc1 1
Cc1ccc(NC(=S)N(CCN2CCCCC2)Cc2ccco2)cc1C 1
O=C(CN1CCN(Cc2ccc(F)cc2Cl)C1=O)NCc1cccs1 1.1
Cc1ccc2[nH]c(C(=O)O)c(NC(=O)c3ccccc3[N+](=O)[O-])c2c1 1
CCN(CC)C(=O)C(=O)c1cn(CC(=O)NCc2ccc3c(c2)OCO3)c2ccccc12 1
CC(Oc1cccc(NC(=O)c2cccs2)c1)C(=O)c1ccccc1 (stereo not given) 1
COC(=O)C1CCN(CC(N)=O)CC1 1.1
Cc1cccc(C)c1OCC(=O)NC(Cc1c[nH]c2ccccc12)C(=O)O (stereo not given) 0.9
COc1ccc(C)cc1NC(=O)CSc1nnc(CC(=O)Nc2ccccc2F)n1C 1.1
CCCC(=O)n1nc(NCc2ccc(OC)cc2)nc1NCc1ccc(OC)cc1 1
COc1ccc(N2CCN(C(=O)CNS(=O)(=O)c3ccc(C)c(C)c3)CC2)cc1 1.1
CCOC(=O)C(NC(C)=O)C(=O)Nc1ccc(OC)cc1 (stereo not given) 1.1
COc1ccc(C(=O)CSc2nc(C)cc(C)n2)cc1[N+](=O)[O-] 1
C/C(=N/NC(=O)CCc1ccccc1)c1ccco1 1
C=CCc1ccc(OCC(O)CN2CCN(Cc3ccccc3)CC2)c(OC)c1 (stereo not given) 1
COc1cc(OC)cc(-c2nnc(SCC(=O)Nc3ccc(C(=O)O)cc3)s2)c1 1
CCN(CC(=O)NC1CCS(=O)(=O)C1)c1nc(-c2cccnc2)nc2ccccc12 (stereo not given) 1
CCCCN(CC)CCCNC(=O)c1ccc(CSc2nc3ccncc3[nH]2)cc1 1
Cc1ccc(-n2cnc3ncnc(-c4ccccc4)c32)cc1 1.1
CCc1ccc(CN(C)Cc2nc(Cc3ccccc3)no2)nc1 1.1
COc1ccccc1CN(C)C(=O)C1(c2ccc(Cl)cc2)CC1 1
CCOC(=O)C1(Cc2cccc(OC)c2)CCCN(S(=O)(=O)c2cccnc2)C1 (stereo not given) 1.1
CC1=C(C)CC(C(=O)NC(C)CCc2ccccc2)C(C(=O)O)C1 (stereo not given) 1
CN(C)S(=O)(=O)c1cccc(NC(=O)COC(=O)c2cc(=O)[nH]c(=O)[nH]2)c1 1
[O-][n+]1c2c(nn1-c1ccc(Cl)c(Cl)c1)-c1nonc1CC2 1
O=C(CN1CCN(c2ccc(O)cc2)CC1)NC1CCCc2ccccc21 (stereo not given) 1
Cc1ccc(CN2CCN(/N=C/c3cccnc3)CC2)c(C)c1 1
COC(=O)CCSc1cc([N+](=O)[O-])cc2c1c(C1OCCS1)nn2-c1ccccc1 (stereo not given) 1
Clc1ccc(CN2CCN(/N=C/c3cccnc3)CC2)cc1 1
CN(C)C(CNC(=O)c1ccc(S(=O)(=O)NCc2ccco2)cc1)c1ccccc1 (stereo not given) 1
O=C(NNC(=S)NCc1ccco1)C(c1ccccc1)c1ccccc1 1
Cc1cc(N2CCOCC2)nc(-c2ccc(Br)cc2)n1 1
Cc1c(NC(=S)NC(=O)CCc2ccccc2)c(=O)n(-c2ccccc2)n1C 1.1
C=CCN1C(=O)C(Cc2ccc(OCC)cc2)SC1=Nc1ccc(C(=O)O)cc1 (stereo not given) 1
O=C(Cc1c(F)cccc1Cl)Nc1ccc(-n2cnnn2)cc1 1
C/C=C(\C)C(=O)NCCN1C2=NC[C@H](Cc3ccc(O)cc3)N2C[C@@H]1Cc1ccc(OC)cc1 1.1
CC(=O)N1C(C)c2ccccc2C(C)(C)CC12CCCCC2 (stereo not given) 1
NC1=C([N+](=O)[O-])C(c2ccccc2)C2=C(CCCC2=O)O1 (stereo not given) 1
Oc1cccc(C2c3[nH]c4ccccc4c3CCN2Cc2cnn(-c3ccccc3)c2)c1 (stereo not given) 1
Cc1[nH]c2ccccc2c1/C=C(/C#N)C(=O)NC(C)C 1
C=CCC1(CC=C)CCCN1C(=O)CC1C(=O)NCCN1Cc1ccccc1OC (stereo not given) 1
CCOC(=O)c1ccccc1NC(=O)CSc1nc2ccccc2c(=O)[nH]1 1
O=C1CCC(CCC(=O)N2CCCC(C(=O)c3ccc(Cl)cc3)C2)=NN1 (stereo not given) 1.1
CCOc1ccc(N2C(=O)CN(c3cccc4ccccc34)C2=S)cc1 1.1
COc1ccc([N+](=O)[O-])cc1NC(=O)C(C)OC(=O)C1c2ccccc2Oc2ccccc21 (stereo not given) 1
CCOC(=O)c1cccc(NC(=O)CCOc2ccccc2)c1 1
N=C1C(c2nc3ccccc3[nH]2)=C(O)CN1NC(=O)c1c[nH]c2ccccc12 1.1

Activation factor, active:
Cc1ccc(O)c(-c2cc(C(=O)NCc3ccccc3)[nH]n2)c1 2.3
